Measurements as given in ChEMBL document CHEMBL2424580, “Radiosynthesis of N-(4-chloro-3-[(11)C]methoxyphenyl)-2-picolinamide ([(11)C]ML128) as a PET radiotracer for metabotropic glutamate receptor subtype 4 (mGlu4)” (Bioorg Med Chem, 2013).

Tests used:
[1] = system: Thalamus; assay: Drug uptake in Sprague-Dawley rat thalamus at 24.1 MBq, iv measured for 1 to 3 mins by PET analysis; assay type: ADME, organism-based; conditions: in vivo
Summary of the method: (§1)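 Male Sprague Dawley rats (300–500 g) under isoflurane/nitrous oxide anesthesia, with radioligand given via tail-vein catheter in 10% ethanol/saline. Dynamic small-animal PET ran for 60 min from injection (frames 18×10″, 14×30″, 20×60″, 10×180″), followed by CT for anatomy and attenuation. Data were corrected for uniformity, scatter and attenuation and reconstructed by MLEM (30 iterations) to give regional time-activity curves.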

[2] = Drug uptake in Sprague-Dawley rat olfactory bulb at 24.1 MBq, iv measured for 1 to 3 mins by PET analysis; assay type: ADME, organism-based; conditions: in vivo; summary of the method: as §1
[3] = system: Cerebellum; assay: Drug uptake in Sprague-Dawley rat cerebellum at 24.1 MBq, iv measured within 20 mins by PET analysis; assay type: ADME, organism-based; conditions: in vivo; summary of the method: as §1
[4] = system: Hippocampus; assay: Drug uptake in Sprague-Dawley rat hippocampus at 24.1 MBq, iv measured within 20 mins by PET analysis; assay type: ADME, organism-based; conditions: in vivo; summary of the method: as §1
[5] = Metabolic stability in Sprague-Dawley rat plasma assessed as intact compound level at 24.1 MBq, iv after 50 mins by gamma counting analysis; assay type: ADME, organism-based; conditions: read-out: Stability
[6] = system: Liver; assay: Biodistribution in Sprague-Dawley rat liver at 27.4 to 48.1 MBq after 1 to 40 mins by gamma counting analysis; assay type: ADME, organism-based; conditions: in vivo
Summary of the method: (§2)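 Male Sprague Dawley rats (300–500 g) given the radioligand i.v. (27.4–48.1 MBq/animal) in 10% ethanol/saline. Three rats were sacrificed at each of 1, 5, 10, 20 and 40 min. Harvested tissues were weighed and gamma-counted. Counts were corrected for decay and injected activity and expressed as %ID/g tissue.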

[7] = system: Striatum; assay: Reduction in drug uptake in Sprague-Dawley rat striatum at 24.1 MBq, iv after 2 to 15 mins by PET analysis in presence of mGlu4 blocker N-(3-(Difluoromethoxy)phenyl)-2-picolinamide hydrochloride salt; assay type: ADME, organism-based; conditions: in vivo
Summary of the method: (§3)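 Rats were pretreated with the mGlu4 blocker (10 mg/kg i.p., in 10% ethanol/10% Tween-20 in water) 30 min before i.v. radioligand. Anesthetized rats were imaged by 60-min dynamic PET with CT attenuation correction and MLEM reconstruction. Uptake at 2–15 min was compared with control scans, and percent change was calculated per brain region.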

[8] = system: Hippocampus; assay: Drug uptake in Sprague-Dawley rat hippocampus at 24.1 MBq, iv measured for 1 to 3 mins by PET analysis; assay type: ADME, organism-based; conditions: in vivo; summary of the method: as §1
[9] = system: Cerebellum; assay: Reduction in drug uptake in Sprague-Dawley rat cerebellum at 24.1 MBq, iv after 2 to 15 mins by PET analysis in presence of mGlu4 blocker N-(3-(Difluoromethoxy)phenyl)-2-picolinamide hydrochloride salt; assay type: ADME, organism-based; conditions: in vivo; summary of the method: as §3
[10] = Reduction in drug uptake in Sprague-Dawley rat whole brain at 24.1 MBq, iv after 2 to 15 mins by PET analysis in presence of mGlu4 blocker N-(3-(Difluoromethoxy)phenyl)-2-picolinamide hydrochloride salt; assay type: ADME, organism-based; conditions: in vivo; summary of the method: as §3
[11] = Metabolic stability in Sprague-Dawley rat plasma assessed as intact compound level at 24.1 MBq, iv after 5 mins by gamma counting analysis; assay type: ADME, organism-based; conditions: read-out: Stability
Summary of the method: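 Femoral arterial blood was drawn from three rats at 5, 25 and 55 min after i.v. radioligand and centrifuged. Plasma was mixed 1:1 with acetonitrile and centrifuged to remove protein. The supernatant was loaded on a phenyl SPE cartridge and eluted with an acetonitrile–0.1% TFA/water gradient (0–100% acetonitrile) to separate intact tracer.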

[12] = system: Thalamus; assay: Drug uptake in Sprague-Dawley rat thalamus at 24.1 MBq, iv measured within 20 mins by PET analysis; assay type: ADME, organism-based; conditions: in vivo; summary of the method: as §1
[13] = system: Lung; assay: Biodistribution in Sprague-Dawley rat lung at 27.4 to 48.1 MBq after 1 to 40 mins by gamma counting analysis; assay type: ADME, organism-based; conditions: in vivo; summary of the method: as §2
[14] = system: Blood; assay: Biodistribution in Sprague-Dawley rat blood at 27.4 to 48.1 MBq after 1 to 40 mins by gamma counting analysis; assay type: ADME, organism-based; conditions: in vivo; summary of the method: as §2
[15] = system: Heart; assay: Biodistribution in Sprague-Dawley rat heart at 27.4 to 48.1 MBq after 1 to 40 mins by gamma counting analysis; assay type: ADME, organism-based; conditions: in vivo; summary of the method: as §2
[16] = system: Striatum; assay: Reduction in drug uptake in Sprague-Dawley rat striatum at 24.1 MBq, iv after 2 to 15 mins by PET analysis in presence of mGlu5 blocker MTEP hydrochloride; assay type: ADME, organism-based; conditions: in vivo
Summary of the method: (§4)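 MTEP·HCl (5 mg/kg, in sterile water) was injected into the tail vein 2 min before i.v. radioligand. Anesthetized rats were imaged by 60-min dynamic PET with CT attenuation correction and MLEM reconstruction. Uptake at 2–15 min was compared with control scans, and percent change was calculated per brain region.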

[17] = system: Striatum; assay: Drug uptake in Sprague-Dawley rat striatum at 24.1 MBq, iv measured within 20 mins by PET analysis; assay type: ADME, organism-based; conditions: in vivo; summary of the method: as §1
[18] = Reduction in drug uptake in Sprague-Dawley rat whole brain at 24.1 MBq, iv after 2 to 15 mins by PET analysis in presence of mGlu5 blocker MTEP hydrochloride; assay type: ADME, organism-based; conditions: in vivo; summary of the method: as §4
[19] = system: Kidney; assay: Biodistribution in Sprague-Dawley rat kidney at 27.4 to 48.1 MBq after 1 to 40 mins by gamma counting analysis; assay type: ADME, organism-based; conditions: in vivo; summary of the method: as §2
[20] = Octanol-PBS buffer partition coefficient, log D of the compound at pH 7.4 by gamma counting analysis; assay type: physicochemical
Summary of the method: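 Radiotracer was partitioned between PBS and octanol by vortexing 2 min, then centrifuging at >8000 rpm for 2 min. Octanol was serially re-extracted into fresh PBS across six tube sets. Phases were gamma-counted with decay correction. logD = log(octanol activity × 10 / PBS activity).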

[21] = system: Striatum; assay: Drug uptake in Sprague-Dawley rat striatum at 24.1 MBq, iv measured for 1 to 3 mins by PET analysis; assay type: ADME, organism-based; conditions: in vivo; summary of the method: as §1
[22] = system: Hippocampus; assay: Reduction in drug uptake in Sprague-Dawley rat hippocampus at 24.1 MBq, iv after 2 to 15 mins by PET analysis in presence of mGlu4 blocker N-(3-(Difluoromethoxy)phenyl)-2-picolinamide hydrochloride salt; assay type: ADME, organism-based; conditions: in vivo; summary of the method: as §3
[23] = system: Cerebellum; assay: Drug uptake in Sprague-Dawley rat cerebellum at 24.1 MBq, iv measured for 1 to 3 mins by PET analysis; assay type: ADME, organism-based; conditions: in vivo; summary of the method: as §1
[24] = system: Hippocampus; assay: Reduction in drug uptake in Sprague-Dawley rat hippocampus at 24.1 MBq, iv after 2 to 15 mins by PET analysis in presence of mGlu5 blocker MTEP hydrochloride; assay type: ADME, organism-based; conditions: in vivo; summary of the method: as §4
[25] = Drug uptake in Sprague-Dawley rat olfactory bulb at 24.1 MBq, iv measured within 20 mins by PET analysis; assay type: ADME, organism-based; conditions: in vivo; summary of the method: as §1
[26] = system: Muscle tissue; assay: Biodistribution in Sprague-Dawley rat muscle at 27.4 to 48.1 MBq after 1 to 40 mins by gamma counting analysis; assay type: ADME, organism-based; conditions: in vivo; summary of the method: as §2
[27] = system: Brain; assay: Biodistribution in Sprague-Dawley rat brain at 27.4 to 48.1 MBq after 1 to 40 mins by gamma counting analysis; assay type: ADME, organism-based; conditions: in vivo; summary of the method: as §2
[28] = target: Metabotropic glutamate receptor 5 (Homo sapiens) (UniProt P41594); assay: Antagonist activity at mGlu5a receptor (unknown origin) expressed in CHO cells assessed as inhibition of glutamate-induced inositol phosphate accumulation at 10 uM after 45 mins by liquid scintillation counting analysis relative to control; assay type: functional, cell-based
[29] = target: Metabotropic glutamate receptor 8 (Homo sapiens) (UniProt O00222); assay: Antagonist activity at mGlu8 receptor (unknown origin) expressed in CHO cells assessed as inhibition of glutamate-induced inositol phosphate accumulation at 10 uM after 45 mins by liquid scintillation counting analysis relative to control; assay type: functional, cell-based
[30] = target: Metabotropic glutamate receptor 8 (Homo sapiens) (UniProt O00222); assay: Agonist activity at mGlu8 receptor (unknown origin) expressed in CHO cells assessed as induction of inositol phosphate accumulation at 10 uM after 45 mins by liquid scintillation counting analysis relative to control; assay type: functional, cell-based
Summary of the method: (§5)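 Stably transfected CHO cells grown to confluency (3–4 days), then labelled overnight with myo-[3H]inositol in glutamine-free medium. Compound at 10 μM, 45 min at 37°C, in Locke's buffer pH 7.4 with 20 mM LiCl. IPs extracted with 0.1 M HCl, separated by anion exchange, counted by liquid scintillation. Result given as % of maximal agonist activity. Duplicates in two experiments on different passages.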

[31] = target: Metabotropic glutamate receptor 5 (Homo sapiens) (UniProt P41594); assay: Agonist activity at mGlu5a receptor (unknown origin) expressed in CHO cells assessed as induction of inositol phosphate accumulation at 10 uM after 45 mins by liquid scintillation counting analysis relative to control; assay type: functional, cell-based; summary of the method: as §5

Chain of Metabotropic glutamate receptor 8 (Homo sapiens) (O00222 whole entry): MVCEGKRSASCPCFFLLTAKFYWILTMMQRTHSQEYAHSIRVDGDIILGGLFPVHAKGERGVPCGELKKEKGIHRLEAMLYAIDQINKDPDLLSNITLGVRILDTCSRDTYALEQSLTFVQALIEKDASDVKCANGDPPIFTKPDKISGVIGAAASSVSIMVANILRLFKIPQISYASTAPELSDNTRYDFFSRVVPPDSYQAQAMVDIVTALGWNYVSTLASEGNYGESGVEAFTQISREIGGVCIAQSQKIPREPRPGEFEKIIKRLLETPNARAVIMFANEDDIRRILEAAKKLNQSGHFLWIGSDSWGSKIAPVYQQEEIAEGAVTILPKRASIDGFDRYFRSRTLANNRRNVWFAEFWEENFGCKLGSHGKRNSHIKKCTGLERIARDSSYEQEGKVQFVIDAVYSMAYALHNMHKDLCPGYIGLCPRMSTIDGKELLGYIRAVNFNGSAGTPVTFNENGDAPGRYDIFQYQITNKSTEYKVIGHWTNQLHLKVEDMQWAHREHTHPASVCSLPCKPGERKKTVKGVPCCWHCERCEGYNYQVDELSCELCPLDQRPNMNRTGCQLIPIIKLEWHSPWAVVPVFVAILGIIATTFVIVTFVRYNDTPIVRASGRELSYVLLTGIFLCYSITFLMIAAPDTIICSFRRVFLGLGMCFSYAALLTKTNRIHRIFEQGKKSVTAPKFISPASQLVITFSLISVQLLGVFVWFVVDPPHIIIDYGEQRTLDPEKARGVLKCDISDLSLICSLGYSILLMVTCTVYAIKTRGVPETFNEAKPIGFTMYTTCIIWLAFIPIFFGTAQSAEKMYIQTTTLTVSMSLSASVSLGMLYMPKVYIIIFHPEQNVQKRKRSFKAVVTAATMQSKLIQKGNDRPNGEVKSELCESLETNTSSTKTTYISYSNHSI
Chain of Metabotropic glutamate receptor 5 (Homo sapiens) (P41594 21-1212 limits assumed): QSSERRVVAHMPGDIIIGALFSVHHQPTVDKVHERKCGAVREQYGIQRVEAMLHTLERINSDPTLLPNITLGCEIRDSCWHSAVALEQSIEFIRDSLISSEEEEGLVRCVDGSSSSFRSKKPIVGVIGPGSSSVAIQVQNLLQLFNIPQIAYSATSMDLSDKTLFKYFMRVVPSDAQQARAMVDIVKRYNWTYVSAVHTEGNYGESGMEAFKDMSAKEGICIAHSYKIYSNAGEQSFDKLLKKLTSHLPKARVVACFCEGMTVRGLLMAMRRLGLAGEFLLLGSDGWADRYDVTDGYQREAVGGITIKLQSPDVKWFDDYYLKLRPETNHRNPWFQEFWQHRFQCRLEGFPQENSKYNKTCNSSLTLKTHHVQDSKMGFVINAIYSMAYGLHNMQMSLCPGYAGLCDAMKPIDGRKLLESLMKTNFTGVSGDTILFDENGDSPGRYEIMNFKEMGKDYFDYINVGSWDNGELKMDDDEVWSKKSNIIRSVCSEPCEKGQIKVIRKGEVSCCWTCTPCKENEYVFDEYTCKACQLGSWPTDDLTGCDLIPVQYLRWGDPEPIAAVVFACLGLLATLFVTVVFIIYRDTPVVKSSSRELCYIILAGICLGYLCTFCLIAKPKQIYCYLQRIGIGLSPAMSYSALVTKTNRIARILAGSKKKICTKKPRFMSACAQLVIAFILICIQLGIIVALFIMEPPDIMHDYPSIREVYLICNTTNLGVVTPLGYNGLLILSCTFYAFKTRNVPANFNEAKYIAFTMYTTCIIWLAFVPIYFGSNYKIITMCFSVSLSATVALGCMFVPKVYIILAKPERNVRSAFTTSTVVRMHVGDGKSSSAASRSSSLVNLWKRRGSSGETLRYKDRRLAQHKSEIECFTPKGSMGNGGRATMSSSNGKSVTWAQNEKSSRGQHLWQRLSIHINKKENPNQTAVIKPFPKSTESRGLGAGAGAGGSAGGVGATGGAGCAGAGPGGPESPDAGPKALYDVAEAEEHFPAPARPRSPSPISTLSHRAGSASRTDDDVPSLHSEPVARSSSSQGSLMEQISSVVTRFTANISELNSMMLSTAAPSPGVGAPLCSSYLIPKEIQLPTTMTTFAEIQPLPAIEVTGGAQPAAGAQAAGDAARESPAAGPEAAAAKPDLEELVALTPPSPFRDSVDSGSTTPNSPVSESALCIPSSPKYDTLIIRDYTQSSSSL

[11CH3]Oc1cc(NC(=O)c2ccccn2)ccc1Cl
Drug uptake [1]: Active | Drug uptake [2]: Active | Drug uptake [3]: Not Active | Drug uptake [4]: Not Active | remaining at 50 min [5]: 10% | Drug uptake [6]: > 1 % ID/g | Drug uptake [7]: Active | Drug uptake [8]: Active | Drug uptake [9]: Active | Drug uptake [10]: Active | remaining at 5 min [11]: 30% | Drug uptake [12]: Not Active | Drug uptake [13]: < 1 % ID/g | Drug uptake [14]: < 1 % ID/g | Drug uptake [15]: < 1 % ID/g | Drug uptake [16]: Active | Drug uptake [17]: Not Active | Drug uptake [18]: Active | Drug uptake [19]: > 1 % ID/g | logD [20]: 3.09 | Drug uptake [21]: Active | Drug uptake [22]: Active | Drug uptake [23]: Active | Drug uptake [24]: Active | Drug uptake [25]: Not Active | Drug uptake [26]: < 1 % ID/g | Drug uptake [27]: < 1 % ID/g

COc1cc(NC(=O)c2ccccn2)ccc1Cl
inhibition [28]: 51% | inhibition [29]: -5% | Activity [30]: 13% | Activity [31]: -15%
